# SIRT5 inh = SIRT5 desuccinylase inhibitors, primary screen, biochemical, fluorescence imaging, single point, set 5; NAD-dependent protein deacylase sirtuin-5, mitochondrial (Homo sapiens), Q9NXA8; Purified SirT5, succinyl-peptide AMC, trypsin-coupled fluorescence; inhibition, % at 15 µM; 330,000 compounds, 1.1% hits; AID 652115, 2013; in the data active = inhibition above about 15%
# Target sequence (Q9NXA8 whole entry, looked up): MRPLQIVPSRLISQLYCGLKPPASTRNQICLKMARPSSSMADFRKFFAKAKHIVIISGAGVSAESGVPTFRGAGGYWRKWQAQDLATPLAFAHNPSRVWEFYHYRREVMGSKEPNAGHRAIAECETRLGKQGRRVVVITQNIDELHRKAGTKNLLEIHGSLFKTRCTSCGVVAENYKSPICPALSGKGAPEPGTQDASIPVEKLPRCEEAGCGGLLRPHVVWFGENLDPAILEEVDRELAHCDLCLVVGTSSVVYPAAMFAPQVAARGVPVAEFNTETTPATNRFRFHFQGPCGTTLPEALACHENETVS
# E-sel inducer = E-selectin induction in HUVECs, primary screen, imaging, HUVEC, immunofluorescence imaging, single point; 260,000 compounds, 0.37% hits; normalized: neutral wells 0, TNF-alpha wells 100; activation, % at 7.58 µM; P16581;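 active = mean E-selectin-positive cell signal at least 10% of the positive control, reached in at least 60% of replicates, without over 20% cell loss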
#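 System: HUVEC / Compound: single concentration / Signal: immunofluorescence imaging / Read-out: percent E-selectin-positive cells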
# DENV2 CPE rescue = inhibitors of DENV2 cytopathic effect, primary screen, cell-based, plate reader, single concentration | CPE inhibition, % at 9.99 µM | DENV2-infected cells, cytopathic effect rescue | 350,000 compounds, 1.7% hits; in the data active = CPE inhibition above about 20%, passing the limit was not always enough; tested in BHK-21 cells;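 note: 0% = median of neutral control wells and 100% = median of positive control wells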
# * = called active by the depositor; ? = inconclusive; nt = no result given. This is a sample that favours compounds with a hit; in the whole collection about 2.9% have one here.
SMILES,SIRT5 inh,E-sel inducer,DENV2 CPE rescue
CN(C)C(=O)C[C@@H]1CC[C@H](NC(=O)c2ccc(F)cc2)[C@@H](CO)O1,0,0,16
COC(=O)[C@]12C[C@H](CC(=O)N3CCC(c4ccccc4)CC3)C(=O)N(Cc3ccccc3)C1=C[C@H](C1CCCC1)O[C@@H]2C,nt,0,45*
Nc1ccc2c(S(=O)(=O)O)cccc2c1S(=O)(=O)O,nt,0,14
NC(=O)CC(NC(=O)c1ccccc1)c1ccc(NCCc2cccc(F)c2)c([N+](=O)[O-])c1 (stereo not drawn),1,0,39*
COc1ccc(CC(=O)N/N=C(\C)CC(=O)NCc2ccco2)cc1OC,1,3,11
CCOC(=O)C1=CN(Cc2cccc(F)c2)S(=O)(=O)NC1c1ccc2ccccc2c1 (stereo not drawn),-3,0,-4
COc1ccc2c3c([nH]c2c1)[C@@H](CO)N(C(=O)Nc1cccc(F)c1)CC31CCN(CC2CC2)CC1,nt,-1,-9
C[C@@H]1CN([C@H](C)CO)C(=O)Cc2cc(NC(=O)Cc3ccccc3)ccc2O[C@@H]1CN(C)Cc1ccc(C(F)(F)F)cc1,16*,0,0
CCOC(=O)C1=CCN(S(=O)(=O)c2ccc(F)cc2)C1c1cccc(Cl)c1 (stereo not drawn),13,0,84*
CC(=O)N1CCN(C(=O)COC(=O)COc2c(C)cc(C)cc2C)CC1,-2,0,84*
CC(C)CC#Cc1ccc2c(c1)O[C@@H](CN(C)Cc1ccc(F)cc1)[C@@H](C)CN([C@H](C)CO)S2(=O)=O,2,0,45*
C[C@@H]1CCCCO[C@@H](CN(C)Cc2ccc(C(F)(F)F)cc2)[C@@H](C)CN([C@H](C)CO)C(=O)c2cc(NC(=O)C3CCCCC3)ccc2O1,nt,0,31*
CC(C)CC#Cc1ccc([C@H]2[C@@H](CO)N3CCCCN(C(=O)NC4CCCC4)C[C@@H]23)cc1,6,0,3
COc1cc(/C=N/Nc2ccccn2)cc(OC)c1O,4,nt,-9
CCc1noc(C)c1C(=O)NNC(=O)c1ccccc1,-1,0,-5
COc1cc(/C=N/NC(=O)c2ccccn2)ccc1OC(=O)c1ccccc1Br,-1,1,?
Cn1c(N)c(C(=O)CSc2n[nH]c(N)n2)c(=O)n(C)c1=O,0,0,8
C[C@@H]1CCCCO[C@@H](CN(C)Cc2ccc(C(F)(F)F)cc2)[C@@H](C)CN([C@@H](C)CO)C(=O)c2cc(NS(=O)(=O)c3ccccc3)ccc2O1,13,0,-3
CCCC(=O)Nc1ccc2c(c1)C(=O)N(C)C[C@@H](OC)[C@@H](C)CN(CCC(F)(F)F)[C@H](C)CO2,0,0,-6
CCC1(c2ccccc2)NC(=O)N(CC(=O)NNC(=O)CCN2CCN(c3ccccc3)CC2)C1=O (stereo not drawn),-2,1,-1
Cc1ccccc1NC(=O)Cn1nnc2ccccc21,-5,nt,1
CCC1(c2ccc(F)cc2)NC(=O)N(CC(=O)Nc2cccc(S(=O)(=O)N3CCCC3)c2)C1=O (stereo not drawn),-2,-2,-8
C[C@H](CO)N1C[C@H](C)[C@@H](CN(C)C(=O)c2ccc3c(c2)OCO3)Oc2ncc(C3=CCCC3)cc2C1=O,-2,0,3
C[C@@H]1CN([C@H](C)CO)C(=O)c2cc(NC(=O)CCN3CCOCC3)ccc2O[C@@H]1CN(C)Cc1ccc(C(F)(F)F)cc1,3,178*,8
O=C(Cn1nnc2ccccc2c1=O)NCCc1ccc(Cl)cc1Cl,-5,1,1
CC1=C/C(=N\NC(=S)NCc2ccccc2)CC1,18*,3,1
Cn1cnc(S(=O)(=O)N2CC[C@@H]3[C@H](CO)Nc4ccc(-c5ccc(F)cc5)cc4[C@@H]32)c1,-4,-1,46*
C[C@@H]1CCCCO[C@H](CN(C)C(=O)Nc2cccc3ccccc23)[C@@H](C)CN([C@H](C)CO)C(=O)c2cc(NS(=O)(=O)c3ccc(F)cc3)ccc2O1,0,0,-2
CCOC(=O)c1ccc(N2C(=O)CC(C)(CC)CC2=O)cc1,-3,nt,1

# Bioassay records as filed in PubChem.
